From PMC8811919 (ACS Omega, 2022)
Read-outs that look alike come from different tables or passages of the source.

Tests used:
MCF-7 cells [1] = assay: Late apoptosis study; type: cell-based, human; details: treated at EC50 of 72 h, 36 h incubation
Procedure, shortened: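 MCF-7 cells were seeded at 2 × 10^4 on chamber slides and held 24 h at 37 °C, then exposed to test compound for 36 h; untreated cells served as control. Cells were fixed in 4% paraformaldehyde/PBS (pH 7.4) for 25 min at 4 °C and permeabilised with 0.2% Triton X-100 for 5 min. DNA ends were labelled with rTdT/nucleotide mix at 37 °C in the dark. Diluted SSC was added, and nuclei were counterstained with PI (1 μg/mL, 15 min, RT). FITC signal was imaged by high-content microscopy.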

[2] = tested on: MCF-7 (human breast adenocarcinoma); assay: Cell viability in treated cell lines; type: cell-based; details: MCF7, 72 h
Procedure, shortened: (§1)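 Cells were kept in RPMI 1640 with 10% FCS and penicillin/streptomycin at 37 °C, 5% CO2. They were seeded at 6000 cells/well, held 24 h, then given test compound at 0, 15.62, 31.25, 62.5, 125, 250, 500 and 1000 […] for 72 h. MTT (5 mg/mL) was added for 4 h, formazan dissolved in DMSO, and A570 read. Treatment was done in triplicate. EC50 came from sigmoidal variable-slope nonlinear regression of % growth inhibition.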

urease [3] = target: T1, urease (Canavalia ensiformis, UniProt P07374); assay: Urease inhibitory assay; type: biochemical
T1 sequence (P07374 whole entry, looked up): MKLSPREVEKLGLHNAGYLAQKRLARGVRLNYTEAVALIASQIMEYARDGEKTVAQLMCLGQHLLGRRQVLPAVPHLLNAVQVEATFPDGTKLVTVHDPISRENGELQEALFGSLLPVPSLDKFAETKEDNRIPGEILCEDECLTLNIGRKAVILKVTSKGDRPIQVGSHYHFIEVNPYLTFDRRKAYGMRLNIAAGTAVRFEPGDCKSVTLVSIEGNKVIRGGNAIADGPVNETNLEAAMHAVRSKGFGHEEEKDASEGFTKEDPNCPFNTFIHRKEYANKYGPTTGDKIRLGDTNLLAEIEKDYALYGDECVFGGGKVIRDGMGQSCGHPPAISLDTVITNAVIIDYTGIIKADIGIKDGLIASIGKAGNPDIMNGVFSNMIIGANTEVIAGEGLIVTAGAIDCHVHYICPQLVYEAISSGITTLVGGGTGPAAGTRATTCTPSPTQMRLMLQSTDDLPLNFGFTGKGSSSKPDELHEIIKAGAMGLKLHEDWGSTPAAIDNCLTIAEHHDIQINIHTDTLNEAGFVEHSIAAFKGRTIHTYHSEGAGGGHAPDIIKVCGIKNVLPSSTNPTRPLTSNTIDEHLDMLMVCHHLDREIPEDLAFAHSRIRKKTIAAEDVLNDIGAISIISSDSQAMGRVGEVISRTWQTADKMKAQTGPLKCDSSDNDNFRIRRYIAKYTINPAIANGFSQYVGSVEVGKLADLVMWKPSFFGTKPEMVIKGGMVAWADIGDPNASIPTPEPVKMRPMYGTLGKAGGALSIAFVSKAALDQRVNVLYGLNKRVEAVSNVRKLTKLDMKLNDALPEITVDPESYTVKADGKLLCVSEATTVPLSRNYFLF
Procedure, shortened: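 Urease in pH 8.2 buffer (0.01 M K2HPO4·3H2O, 1 mM EDTA, 0.01 M LiCl) with 100 mM urea, incubated 15 min at 30 °C with test compound added from a 1 mM solution. Ammonia detected by indophenol: alkali (0.5% NaOH, 0.1% active chloride NaOCl) plus phenol reagent (1% phenol, 0.005% nitroprusside). A630 read after 50 min as change per min; triplicate; acetohydroxamic acid standard; % inhibition.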

HeLa (cervical cancer) = assay: Cell viability in treated cell lines; type: cell-based; details: Homo sapiens, 72 h, read-out: EC50 HeLa
Procedure, shortened: as §1

urease [4] = target: T1, urease; assay: Kinetic study of urease inhibition; type: biochemical
MCF-7 cells [5] = assay: Early apoptosis study; type: cell-based, human; details: treated at EC50 of 72 h for 6 and 9 h
Procedure, shortened: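 MCF-7 cells were seeded at 10,000 cells/well and held 24 h at 37 °C. The medium was replaced with test compound, alongside a positive control and an untreated control, for 6 and 9 h. Cells were stained with Annexin V-FITC (green) and PI (red) in binding buffer for 10 min at 37 °C. They were imaged by widefield high-content imaging to score early versus late apoptosis and necrosis.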

| IC50 (urease [3]) [µM] | EC50 ([2]; read-out: EC50 MCF-7) [µM] | EC50 (HeLa (cervical cancer)) [µM] | Compound | also measured |
| --- | --- | --- | --- | --- |
| – | – | – | CCCCCOC(=O)Nc1nc(=O)n([C@@H]2O[C@H](C)[C@@H](O)[C@H]2O)cc1F [CP, capecitabine, reference compound] | DNA fragmentation (TUNEL, green stain of nuclei) (MCF-7 cells [1]): green-stained nuclei were observed; EC50 ([2]; read-out: EC50 on MCF-7): 980 µM |
| 12.6 ± 0.43 | > 500 | > 500 | Oc1ccccc1C1=NN(c2ccccc2)C(c2ccc(Br)cc2)C1 (stereo not shown) [Compound 2c, 1-Phenyl-3(2-hydroxy-phenyl)-5-(4-bromo-phenyl)-2-pyrazoline] | – |
| 13.3 ± 0.25 | > 500 | > 500 | COc1cc(C2CC(c3ccccc3O)=NN2c2ccccc2)cc(OC)c1OC (stereo not shown) [Compound 2d, 1-Phenyl-3(2-hydroxy-phenyl)-5-(3,4,5-trimethoxyphenyl)-2-pyrazoline] | – |
| 15.4 ± 0.38 | > 500 | > 500 | COc1ccc(C2CC(c3ccccc3O)=NN2c2ccccc2)cc1 (stereo not shown) [Compound 2e, 1-Phenyl-3(2-hydroxy-phenyl)-5-(4-methoxyphenyl)-2-pyrazoline] | – |
| 9.13 ± 0.25 | > 500 | > 500 | COc1ccc(C2CC(c3ccccc3O)=NN2c2ccccc2)cc1OC (stereo not shown) [Compound 2g, 1-Phenyl-3(2-hydroxy-phenyl)-5-(3,4-dimethoxyphenyl)-2-pyrazoline] | Ki (urease [4]): 19.1 µM; mode of inhibition (urease [4]; urease): competitive inhibition; Vmax (urease [4]; urease, at a 20 μM inhibitor concentration): 5.76 µM/min |
| 11.3 ± 0.51 | > 500 | > 500 | O=C(O)c1ccc(C2CC(c3ccccc3O)=NN2c2ccccc2)cc1 (stereo not shown) [Compound 2h, 1-Phenyl-3(2-hydroxy-phenyl)-5-(4-carboxyphenyl)-2-pyrazoline] | – |
| 13.7 ± 0.47 | > 500 | > 500 | CC(=O)Nc1ccc(C2CC(c3ccccc3O)=NN2c2ccccc2)cc1 (stereo not shown) [Compound 2j, 1-Phenyl-3(2-hydroxy-phenyl)-5-(4-acetamidophenyl)-2-pyrazoline] | – |
| 12.2 ± 0.38 | > 500 | > 500 | Cc1ccc(C2CC(c3ccccc3O)=NN2c2ccccc2)c(C)c1 (stereo not shown) [Compound 2p, 1-Phenyl-3(2-hydroxy-phenyl)-5(2,4-dimethyl-phenyl)-2-pyrazoline] | – |

| Compound | IC50 (urease [3]) [µM] | EC50 ([2]; read-out: EC50 MCF-7) [µM] | EC50 (HeLa (cervical cancer)) [µM] | also measured |
| --- | --- | --- | --- | --- |
| Oc1ccccc1C1=NN(c2ccccc2)C(c2ccccc2)C1 (stereo not shown) [Compound 2l, 1-Phenyl-3(2-hydroxy-phenyl)-5-phenyl-2-pyrazoline] | – | 120 ± 0.1 | 510 | urease IC50 ± SEM (urease [3]; pH 8.2, 30 °C, 100 mM urea): NA* ^a; DNA fragmentation (TUNEL, green stain of nuclei) (MCF-7 cells [1]): morphologically detectable (green); mode of MCF-7 cell death (Annexin V-FITC/PI staining) (MCF-7 cells [5]): induce early apoptosis |
